Screening data: PubChem, several laboratories
ABHD5-PLIN5 inh – inhibitors of human ABHD5-perilipin-5 interaction; Split G. princeps luciferase complementation, luminescence, 4 h; inhibition, % at 4 µM; 360,000 tested, 0.78% active; AID 602281;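 active means inhibition above the mean inhibition across every tested compound plus 3 SD, cut at about 22% in these data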;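 further: 0% = DMSO only wells and the 100% control is not disclosed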
Rin1 Abl inh – blocks binding of human Rin1 to Abl; inhibition, % at 7.35 µM; TR-FRET Rin1/Abl binding, biochemical; P00519+Q13671; 360,000 tested, 0.4% active; AID 588664; in the data active means inhibition above about 5%, passing the limit was not always enough
Rpn11 inh – blocks the human proteasome subunit Rpn11 | O00487 | human 26S proteasome, Ub4-pepOG fluorescence polarization; 20S core pre-blocked with epoxomicin | inhibition, % at 20 µM | 360,000 tested, 0.59% active | AID 588493;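 active means inhibition at 20 µM, scaled to each plate's controls, above about 33%, limit read from the data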
NadD block – blocks S. aureus nicotinate mononucleotide adenylyltransferase; purified NadD enzyme, colorimetric absorbance read-out; AID 602399; inhibition, % at 20 µM; 360,000 tested, 0.78% active; in the data active means inhibition above about 26%
XiGFP reactiv – X-chromosome reactivation activator. XiGFP mouse fibroblasts, % GFP-positive cells imaging, 3 d; cells co-treated with 5-aza-dC sensitizer; scaled so ellipticine positive control = 100%. activation, % at 7.58 µM. 360,000 tested, 0.055% active. AID 743238;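 active means mean normalized replicate activation at least 10% and every replicate at or above 10%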;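 further: 0% = median of on-plate neutral control wells and 100% = ellipticine 6 µM median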
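Assay system – SV40-immortalized XiGFP fibroblast cells, line 68-5-11 · Buffer or medium – DMEM supplemented with 5-aza-dC as sensitizing agent · Dosing – one concentration, pinned · Benchmarks – positive control ellipticine, 6 µM final · Times – 3 days compound exposure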
NadD inh conf – NadD (S. aureus) inhibition, single concentration confirmation; shares compounds with NadD block; purified S. aureus NadD, colorimetric enzyme assay; inhibition, % at 20 µM; 2,000 tested, 13% active; AID 624309; in the data active means inhibition mostly above about 42%, no sharp cut-off; inactive means mostly below about 42%
* marks the source's active call; other numbers are inactive results; · = no result shown; ! = not confirmed by another sample. Shown are actives, neighbours in structure and some others; about 1.9% of the full set was active somewhere.

SMILES	ABHD5-PLIN5 inh	Rin1 Abl inh	Rpn11 inh	NadD block	XiGFP reactiv	NadD inh conf
CCOc1cc(CNc2ccc3c(c2)CCC3)ccc1O	-3	-2	8	3	·	·
Cc1noc(C)c1S(=O)(=O)Nc1ccc2c(c1)C(=O)N([C@@H](C)CO)C[C@H](C)[C@H](CN(C)S(=O)(=O)c1c(C)noc1C)OCCCC[C@@H](C)O2	·	·	·	·	0	·
Cc1ccc(CSC2=Nc3ccccc3C3=NC(CCC(=O)NCc4ccco4)C(=O)N23)cc1 (stereo unspecified)	2	-1	-1	20	·	·
Cc1oc2c(cc(NS(=O)(=O)c3ccc4c5c(cccc35)C(=O)N4)c3ccccc32)c1C(=O)OC(C)C	-4	-3	22	30*	·	37*
CCC(=O)N1CC2(C1)CN(Cc1cccc(OC)c1)[C@@H](CO)c1[nH]c3cc(OC)ccc3c12	·	·	·	·	0	·
O=C(C1CCCC1)N1CCN(S(=O)(=O)c2ccc(Cl)cc2)CC1	-5	2	4	3	0	·
Nc1c(C(=O)Nc2ccccc2)sc2nc(-c3ccco3)ccc12	9	1	21	35*	·	26
COc1ccccc1OS(=O)(=O)c1ccc(NC(C)=O)cc1	3	-3	-2	-5	0	·
O=C(N/N=C/c1coc2ccccc2c1=O)c1ccncc1	2	-2	-2	3	0	·
COc1ccccc1NC(=O)N(C)C[C@H]1OCc2ccccc2-c2c(n(C)c3ccccc23)C(=O)N([C@H](C)CO)C[C@H]1C	·	·	·	·	0	·
O=C(Nc1ccc(F)cc1)N1CC(=O)N2[C@H](CO)[C@@H](c3ccc(Br)cc3)[C@@H]2C1	·	·	·	·	0	·
O=C(C[C@@H]1CC[C@@H](NC(=O)C2CCOCC2)[C@@H](CO)O1)Nc1ccc(-c2ccccc2)cc1	·	·	·	·	0	·
Cc1ccc(S(=O)(=O)NCC(=O)OCC(=O)Nc2ccccc2OC(F)F)cc1	1	-1	2	1	0	·
COc1ccc(C2Nc3ccccc3C(=O)N2Cc2ccco2)cc1CN1C(=O)c2ccccc2C1=O (stereo unspecified)	6	1	8	39*!	0	22
C[C@@H]1CCCCO[C@@H](CN(C)C(=O)CCC(F)(F)F)[C@@H](C)CN([C@@H](C)CO)C(=O)c2cc(NS(C)(=O)=O)ccc2O1	·	·	·	·	0	·
COc1cccc(-c2c(C(=O)N/N=C(\C)c3ccc(Cl)s3)nnn2-c2nonc2N)c1	0	-2	1	32*	0	15
CCOc1ccccc1Nc1nc(-c2sc(NC(=O)c3ccco3)nc2C)cs1	-6	-1	19	31*	0	24
O=C(CSC(=S)N1CCN(c2ccccc2)CC1)Nc1nc(-c2ccccc2)c(-c2ccccc2)o1	1	-3	-3	35*	0	2
O=C(c1ccccc1F)N1CC(=O)N2[C@H](CO)[C@@H](c3ccc(C#Cc4ccc(F)cc4)cc3)[C@H]2C1	·	·	·	·	0	·
COc1ccc(Nc2nc(-c3cc4cccc(OC)c4oc3=O)cs2)cc1	-1	1	-1	44*	0	-4
Cc1ccc(N2C(=O)/C(=C/c3cccnc3)SC2=S)cc1	-2	-2	1	-4	0	·
O=C(O)COc1ccc(/C=N/NC(=O)c2ccc(-c3csc(Nc4ccc(Cl)cc4)n3)cc2)cc1	-6	-2	70*	71*	0	9
Cc1ccc(C)c2nc3sc(C(=O)N4CCCc5ccccc54)c(N)c3cc12	-4	-1	-29	32*	·	7
C/C=C/c1cnc2c(c1)C(=O)N([C@@H](C)CO)C[C@@H](C)[C@@H](CN(C)Cc1cccc(C(=O)O)c1)O2	·	·	·	·	0	·
C[C@@H]1CN([C@@H](C)CO)C(=O)c2cc(-c3ccc(C(=O)N(C)C)cc3)cnc2O[C@H]1CN(C)C(=O)CN(C)C	·	·	·	·	1	·
SMILES	ABHD5-PLIN5 inh	Rin1 Abl inh	Rpn11 inh	NadD block	XiGFP reactiv	NadD inh conf
C[C@@H]1CN([C@H](C)CO)C(=O)Cc2cc(NS(=O)(=O)c3ccc(Cl)cc3)ccc2O[C@H]1CN(C)C	·	·	·	·	0	·
O=C(COc1cccc(Cl)c1)Nc1nc(-c2ccc(S(=O)(=O)N3CCOCC3)cc2)cs1	4	0	12	32*	·	7
CC(C)(C)S(=O)N1Cc2cc(C(=O)Nc3ccc(-c4ccccc4)cc3)nc(-c3cccc(-c4cc5ccccc5o4)c3)c2[C@@H]1CCO (stereo partly specified)	4	2	37	35*	0	1
CCc1nnc(NC(=O)CSc2nc(-c3ccccc3)cc(-c3ccc(F)cc3)c2C#N)s1	-4	-2	32	44*	·	4
O=C(Nc1nnc(S(=O)(=O)N2CCCCCC2)s1)c1ccc(Cl)cc1	7	-1	-10	31*	0	10
c1ccc(-c2cc(-c3nnc4n3N=C(c3ccc5ccccc5c3)CS4)[nH]n2)cc1	3	-1	6	55*	·	4
COc1c(C(O)CC(C)C)ccc2c1C(=O)OCc1cc(C)cc(O)c1O2 (stereo unspecified)	-5	-1	-3	92*	·	-2
O=[N+]([O-])c1ccc(Cl)c(S(=O)(=O)Nc2cccc(-c3ccc(N4CCCC4)nn3)c2)c1	7	-2	7	63*	0	52*
N#C/C(=C/c1ccc(F)cc1)c1nnc(NC(=O)c2ccccc2)s1	-7	1	12	36*	0	4
Cc1nc2cc(NC(=O)N3CCN(c4ccccn4)CC3)ccc2o1	1	3	-1	-11	·	·
Cc1ccc2nc(NC(=O)C3CCN(S(=O)(=O)c4cc([N+](=O)[O-])ccc4Cl)CC3)sc2c1	-1	-4	-20	31*	0	0
Cc1cc(NS(=O)(=O)c2ccc(NC(=O)c3cc4c(=O)n5ccccc5nc4s3)cc2)nc(C)n1	4	-3	17	31*	0	46
CCCCCC(=O)Nc1nc(C)c(-c2csc(Nc3cc(Cl)ccc3OC)n2)s1	-1	1	11	42*	0	38
Nc1ccc2nc(-c3cccc(-c4nc5ccc(N)cc5[nH]4)c3)[nH]c2c1	-3	-1	4	39*	0	24
C[C@H](CO)N1C[C@H](C)[C@@H](CN(C)C)Oc2cc(C3=CCCCC3)ccc2S1(=O)=O	·	·	·	·	0	·
C[C@@H]1CN([C@@H](C)CO)C(=O)c2cccc(NC(=O)C3CCCCC3)c2O[C@H]1CN(C)Cc1ccncc1	·	·	·	·	0	·
O=C(NC[C@@H]1[C@@H](c2ccccc2)[C@@H](CO)N1Cc1cccnc1)C1CCCCC1	·	·	·	·	0	·
CCCCN1C(=O)N(C)C2C1N(C)C(=O)N2CCCC (stereo unspecified)	0	4	0	-6	·	·
C[C@@H]1CN([C@@H](C)CO)C(=O)c2cc(NC(=O)C3CCCCC3)ccc2O[C@@H](C)CCCCO[C@@H]1CN(C)C(=O)Nc1cccc2ccccc12	·	·	·	·	-1	·
Cc1ccc2cc3cc(C(=O)N(CC(=O)NC4CCCC4)c4cccc(C)c4C)sc3nc2c1	2	-6	1	34*	·	11
